Assay results from ChEMBL document CHEMBL3779892, “Increasing the binding affinity of VEGFR-2 inhibitors by extending their hydrophobic interaction with the active site: Design, synthesis and biological evaluation of 1-substituted-4-(4-methoxybenzyl)phthalazine derivatives” (Eur J Med Chem, 2016).

Columns and labels:
Assay type in all cases: functional
[1] = Growth inhibition of human IGROV1 cells at 10 uM after 48 hrs by sulforhodamine B assay; conditions: IGROV-1, 48 h, read-out: GI
Procedure, shortened: (§1)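 Run at NCI on the 60-line panel. Cells grown in RPMI 1640 with 5% FBS and 2 mM L-glutamine, plated at 5000–40,000 cells/well by doubling time, and held 24 h at 37 °C before dosing. Drug (DMSO stock) given at a single final 10 µM in triplicate wells for 48 h. Adherent cells fixed with cold TCA (10% final), suspension cells with 16% TCA. SRB stain read at 515 nm. Percent growth from Tz, C and Ti.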

[2] = Growth inhibition of human SNB19 cells at 10 uM after 48 hrs by sulforhodamine B assay; conditions: SNB-19, 48 h, read-out: GI; procedure, shortened: as §1
[3] = Growth inhibition of human BT549 cells at 10 uM after 48 hrs by sulforhodamine B assay; conditions: BT-549, 48 h, read-out: GI; procedure, shortened: as §1
[4] = Growth inhibition of human MOLT4 cells at 10 uM after 48 hrs by sulforhodamine B assay; conditions: MOLT-4, 48 h, read-out: GI; procedure, shortened: as §1
[5] = test system: A498; assay: Growth inhibition of human A498 cells at 10 uM after 48 hrs by sulforhodamine B assay; conditions: A498, 48 h, read-out: GI; procedure, shortened: as §1
[6] = test system: CCRF-CEM; assay: Growth inhibition of human CCRF-CEM cells at 10 uM after 48 hrs by sulforhodamine B assay; conditions: read-out: GI; procedure, shortened: as §1
[7] = test system: HT-29; assay: Growth inhibition of human HT-29 cells at 10 uM after 48 hrs by sulforhodamine B assay; conditions: HT-29, 48 h, read-out: GI; procedure, shortened: as §1
[8] = test system: T47D; assay: Growth inhibition of human T47D cells at 10 uM after 48 hrs by sulforhodamine B assay; conditions: read-out: GI
Procedure, shortened: (§2)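 NCI-60 panel, adherent cells grown in RPMI 1640 with 5% FBS and 2 mM L-glutamine, plated at 5000–40,000 cells/well and preincubated 24 h at 37 °C, 5% CO2. 10 µM final compound from DMSO stock, triplicate wells, 48 h. Fixed with cold TCA (10% final, 60 min, 4 °C) and stained with 0.4% SRB. Absorbance read at 515 nm; growth calculated against time-zero and control wells.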

[9] = Growth inhibition of human OVCAR3 cells at 10 uM after 48 hrs by sulforhodamine B assay; conditions: OVCAR-3, 48 h, read-out: GI; procedure, shortened: as §1
[10] = test system: MCF7; assay: Growth inhibition of human MCF7 cells at 10 uM after 48 hrs by sulforhodamine B assay; conditions: MCF7, 48 h, read-out: GI; procedure, shortened: as §1
[11] = test system: NCI-H460; assay: Growth inhibition of human NCI-H460 cells at 10 uM after 48 hrs by sulforhodamine B assay; conditions: NCI-H460, 48 h, read-out: GI; procedure, shortened: as §1
[12] = Growth inhibition of human OVCAR8 cells at 10 uM after 48 hrs by sulforhodamine B assay; conditions: OVCAR-8, 48 h, read-out: GI; procedure, shortened: as §1
[13] = test system: 786-0; assay: Growth inhibition of human 786-0 cells at 10 uM after 48 hrs by sulforhodamine B assay; conditions: 786-0, 48 h, read-out: GI; procedure, shortened: as §1
[14] = Growth inhibition of human COLO205 cells at 10 uM after 48 hrs by sulforhodamine B assay; conditions: COLO 205, 48 h, read-out: GI; procedure, shortened: as §1
[15] = Growth inhibition of human UO31 cells at 10 uM after 48 hrs by sulforhodamine B assay; conditions: UO-31, 48 h, read-out: GI; procedure, shortened: as §2
[16] = test system: MDA-MB-231; assay: Growth inhibition of human MDA-MB-231 cells at 10 uM after 48 hrs by sulforhodamine B assay; conditions: MDA-MB-231, 48 h, read-out: GI; procedure, shortened: as §1
[17] = test system: SN12C; assay: Growth inhibition of human SN12C cells at 10 uM after 48 hrs by sulforhodamine B assay; conditions: read-out: GI; procedure, shortened: as §1
[18] = test system: K562; assay: Growth inhibition of human K562 cells at 10 uM after 48 hrs by sulforhodamine B assay; conditions: K562, 48 h, read-out: GI; procedure, shortened: as §1
[19] = test system: U-251; assay: Growth inhibition of human U251 cells at 10 uM after 48 hrs by sulforhodamine B assay; conditions: U-251, 48 h, read-out: GI; procedure, shortened: as §2
[20] = Growth inhibition of human TK10 cells at 10 uM after 48 hrs by sulforhodamine B assay; conditions: TK-10, 48 h, read-out: GI; procedure, shortened: as §2
[21] = test system: Malme-3M; assay: Growth inhibition of human MALME-3M cells at 10 uM after 48 hrs by sulforhodamine B assay; conditions: read-out: GI; procedure, shortened: as §1
[22] = Growth inhibition of human OVCAR4 cells at 10 uM after 48 hrs by sulforhodamine B assay; conditions: OVCAR-4, 48 h, read-out: GI; procedure, shortened: as §1
[23] = Growth inhibition of human SKOV3 cells at 10 uM after 48 hrs by sulforhodamine B assay; conditions: SK-OV-3, 48 h, read-out: GI; procedure, shortened: as §1

Row | SMILES | inhibition of growth at 10 µM [1] [%] | inhibition of growth at 10 µM [2] [%] | inhibition of growth at 10 µM [3] [%] | inhibition of growth at 10 µM [4] [%] | inhibition of growth at 10 µM [5] [%] | inhibition of growth at 10 µM [6] [%] | inhibition of growth at 10 µM [7] [%] | inhibition of growth at 10 µM [8] [%] | inhibition of growth at 10 µM [9] [%] | inhibition of growth at 10 µM [10] [%] | inhibition of growth at 10 µM [11] [%] | inhibition of growth at 10 µM [12] [%] | inhibition of growth at 10 µM [13] [%] | inhibition of growth at 10 µM [14] [%] | inhibition of growth at 10 µM [15] [%] | inhibition of growth at 10 µM [16] [%] | inhibition of growth at 10 µM [17] [%] | inhibition of growth at 10 µM [18] [%] | inhibition of growth at 10 µM [19] [%] | inhibition of growth at 10 µM [20] [%] | further results
1 | COc1ccc(Cc2nnc(Nc3ccc(NC(=O)Nc4ccc(Cl)cc4)cc3)c3ccccc23)cc1 | < 30 | 39 | 37 | 44 | 32 | 42 | 34 | 37 | < 30 | 33 | 110 | < 30 | 58 | < 30 | < 30 | 30 | < 30 | < 30 | 48 | < 30 | inhibition of growth at 10 µM [21]: < 30%; inhibition of growth at 10 µM [22]: < 30%; inhibition of growth at 10 µM [23]: < 30%
2 | COc1ccc(Cc2nnc(Nc3ccc(NC(=O)Nc4ccccc4)cc3)c3ccccc23)cc1 | < 30 | < 30 | < 30 | 30 | < 30 | 34 | < 30 | 41 | < 30 | < 30 | < 30 | < 30 | 36 | < 30 | < 30 | 31 | < 30 | < 30 | 32 | < 30 | inhibition of growth at 10 µM [21]: < 30%; inhibition of growth at 10 µM [22]: < 30%; inhibition of growth at 10 µM [23]: < 30%
3 | COc1ccc(Cc2nnc(Nc3ccc(Cl)c(C(F)(F)F)c3)c3ccccc23)cc1 | 32 | 43 | < 30 | 69 | 46 | 52 | 48 | 59 | 59 | 48 | 74 | 40 | 41 | < 30 | 63 | 40 | 46 | 60 | 59 | 40 | inhibition of growth at 10 µM [21]: < 30%; inhibition of growth at 10 µM [22]: 45%; inhibition of growth at 10 µM [23]: < 30%
4 | COc1ccc(Cc2nnc(Nc3cccc(Cl)c3)c3ccccc23)cc1 | < 30 | 37 | < 30 | 37 | 34 | < 30 | 31 | 41 | 34 | < 30 | 34 | < 30 | < 30 | < 30 | 61 | 39 | 34 | 45 | 34 | < 30 | inhibition of growth at 10 µM [21]: < 30%; inhibition of growth at 10 µM [22]: < 30%; inhibition of growth at 10 µM [23]: < 30%
5 | COc1ccc(Cc2nnc(Nc3ccc(NC(=O)Nc4ccc(Cl)c(C(F)(F)F)c4)cc3)c3ccccc23)cc1 | 53 | 45 | < 30 | 50 | < 30 | 55 | 61 | 47 | 78 | 46 | 36 | 66 | 62 | 30 | < 30 | 41 | < 30 | 43 | 51 | < 30 | inhibition of growth at 10 µM [21]: < 30%; inhibition of growth at 10 µM [22]: 60%; inhibition of growth at 10 µM [23]: 38%
6 | COc1ccc(Cc2nnc(Nc3ccc(NC(=O)Nc4ccc(C#N)cc4)cc3)c3ccccc23)cc1 | 46 | 43 | 51 | 56 | 54 | 47 | 45 | 48 | < 30 | 45 | 40 | < 30 | 83 | < 30 | 44 | 63 | < 30 | 50 | 63 | < 30 | inhibition of growth at 10 µM [21]: 42%; inhibition of growth at 10 µM [22]: < 30%; inhibition of growth at 10 µM [23]: 37%
7 | COc1ccc(Cc2nnc(Nc3ccc(OC)cc3)c3ccccc23)cc1 | < 30 | < 30 | < 30 | 31 | 47 | < 30 | < 30 | 46 | < 30 | 38 | < 30 | < 30 | < 30 | < 30 | 43 | 36 | 34 | < 30 | < 30 | < 30 | inhibition of growth at 10 µM [21]: < 30%; inhibition of growth at 10 µM [22]: < 30%; inhibition of growth at 10 µM [23]: < 30%
8 | COc1ccc(Cc2nnc(Nc3ccccc3)c3ccccc23)cc1 | < 30 | < 30 | < 30 | < 30 | 35 | < 30 | < 30 | < 30 | < 30 | < 30 | < 30 | < 30 | < 30 | < 30 | 38 | < 30 | < 30 | < 30 | < 30 | < 30 | inhibition of growth at 10 µM [21]: < 30%; inhibition of growth at 10 µM [22]: < 30%; inhibition of growth at 10 µM [23]: < 30%
